The values that follow come from ChEMBL document CHEMBL4396973, “Design and development of a series of borocycles as selective, covalent kallikrein 5 inhibitors” (Bioorg Med Chem Lett, 2019).

Structures can show the parent of a compound that is named as a salt.

The target in series [1] is Urokinase-type plasminogen activator (Homo sapiens, UniProt P00749). Nature of the series: Inhibition of recombinant human C-terminal 10-His-tagged urokinase (M1 to L431 residues) expressed in mouse NS0 cells using Z-GGR-AMC as substrate incubated for 40 mins by FLINT assay.
The target of the next series is Kallikrein-7 (Homo sapiens, UniProt P49862). Nature of the series: Inhibition of recombinant human C-terminal 10-His-tagged KLK7 (Glu23 to His252 residues) expressed in mouse NS0 cells using 5-FAM-E-A-L-Y-L-V-S-G-C(5-TAMRA) as substrate incubated for 40 mins by FLINT assay.
For series [2], the target named is T1, Suppressor of tumorigenicity 14 protein (Homo sapiens, UniProt Q9Y5Y6).
T1 sequence (Q9Y5Y6 whole entry): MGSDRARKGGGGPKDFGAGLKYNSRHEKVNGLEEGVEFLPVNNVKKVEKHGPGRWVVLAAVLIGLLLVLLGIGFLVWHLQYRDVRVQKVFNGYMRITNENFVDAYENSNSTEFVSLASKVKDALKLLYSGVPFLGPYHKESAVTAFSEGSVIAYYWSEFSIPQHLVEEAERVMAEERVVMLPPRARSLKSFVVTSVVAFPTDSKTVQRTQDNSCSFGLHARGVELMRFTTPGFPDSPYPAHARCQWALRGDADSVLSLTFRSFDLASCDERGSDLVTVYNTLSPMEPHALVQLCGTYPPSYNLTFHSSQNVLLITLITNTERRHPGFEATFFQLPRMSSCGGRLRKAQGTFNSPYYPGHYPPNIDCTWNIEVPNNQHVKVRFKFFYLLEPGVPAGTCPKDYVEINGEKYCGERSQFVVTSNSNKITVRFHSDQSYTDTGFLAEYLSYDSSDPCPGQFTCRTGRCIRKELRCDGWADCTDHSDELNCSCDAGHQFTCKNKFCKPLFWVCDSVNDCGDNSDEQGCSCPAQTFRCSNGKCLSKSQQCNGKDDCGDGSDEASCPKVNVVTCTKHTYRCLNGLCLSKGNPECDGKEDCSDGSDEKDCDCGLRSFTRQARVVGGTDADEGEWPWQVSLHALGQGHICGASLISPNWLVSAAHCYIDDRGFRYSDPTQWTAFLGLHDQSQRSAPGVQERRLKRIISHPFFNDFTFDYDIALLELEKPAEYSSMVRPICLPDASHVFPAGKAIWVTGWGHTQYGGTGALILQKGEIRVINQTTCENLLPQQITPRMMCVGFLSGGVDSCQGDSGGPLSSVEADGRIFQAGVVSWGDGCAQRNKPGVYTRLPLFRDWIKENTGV
As to the kind of experiment: Inhibition of recombinant human N-terminal Met and 6-His-tagged matriptase (G596 to V855 residues) expressed in Escherichia coli using Boc-QAR-AMC as substrate incubated for 40 mins by FLINT assay.

The target of series [3] is T2, Kallikrein-5 (Homo sapiens, UniProt Q9Y337).
T2 sequence (Q9Y337 whole entry): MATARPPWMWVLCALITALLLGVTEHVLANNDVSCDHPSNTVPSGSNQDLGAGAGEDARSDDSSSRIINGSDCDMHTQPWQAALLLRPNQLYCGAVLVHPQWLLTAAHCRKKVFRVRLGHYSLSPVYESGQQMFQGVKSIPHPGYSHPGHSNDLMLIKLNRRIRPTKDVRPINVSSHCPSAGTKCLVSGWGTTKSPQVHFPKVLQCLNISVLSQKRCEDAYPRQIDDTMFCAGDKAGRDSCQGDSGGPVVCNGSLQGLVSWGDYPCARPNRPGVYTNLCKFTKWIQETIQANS
Nature of the series: Inhibition of human recombinant 6His-Q-FLAG-tagged KLK5 expressed in baculovirus infected Sf9 insect cells using (Tos-Gly-Pro-Arg)2[R110].2TFA as substrate measured at 30 secs interval for 5 mins using 1 x 10'10M enzyme by FLINT assay.

The target of series [4] is Kallikrein-5 (Homo sapiens) (UniProt Q9Y337). Nature of the series: Covalent reversible inhibition of human recombinant 6His-Q-FLAG-tagged KLK5 expressed in baculovirus infected Sf9 insect cells assessed as dissociation rate constant. Put shortly:
(§1)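 Jump-dilution experiment used to follow dissociation from KLK5. The apparent off-rate constant (K-off, per min) and dissociation half-life (T1/2) were derived from it.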

The next series has as its target Plasma kallikrein (Homo sapiens, UniProt P03952). As to the kind of experiment: Inhibition of human C-terminal 6-His-tagged KLKB1 (G20-A638 residues) expressed in mouse NS0 cells using PFR-AMC as substrate incubated for 40 mins by FLINT assay.
Series [5] concerns the target Kallikrein-5 (Homo sapiens) (UniProt Q9Y337). As to the kind of experiment: Covalent reversible inhibition of human recombinant 6His-Q-FLAG-tagged KLK5 expressed in baculovirus infected Sf9 insect cells assessed as dissociation half life. An outline of the steps:
as §1

Series [6] concerns the target T2, Kallikrein-5. Nature of the series: Inhibition of human recombinant 6His-Q-FLAG-tagged KLK5 expressed in baculovirus infected Sf9 insect cells using (Tos-Gly-Pro-Arg)2[R110].2TFA as substrate measured at 30 secs interval for 5 mins by FLINT assay. An outline of the steps: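 Standard KLK5 assay format. Its theoretical tight-binding limit corresponds to pIC50 8.4.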

The target of a further series is T3, Neutrophil elastase (Homo sapiens, UniProt P08246).
T3 sequence (P08246 whole entry): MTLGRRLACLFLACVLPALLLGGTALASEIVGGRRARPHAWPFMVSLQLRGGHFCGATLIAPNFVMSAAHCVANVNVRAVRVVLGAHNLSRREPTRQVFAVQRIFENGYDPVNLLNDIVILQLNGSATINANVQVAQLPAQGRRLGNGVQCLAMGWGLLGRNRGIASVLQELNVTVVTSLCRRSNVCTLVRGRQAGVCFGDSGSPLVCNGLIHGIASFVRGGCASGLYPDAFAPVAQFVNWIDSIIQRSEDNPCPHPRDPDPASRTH
Nature of the series: Inhibition of human neutrophil elastase using MeOSuc-AAPV-AMC as substrate incubated for 40 mins by FLINT assay.

The target in another series is T4, Kallikrein-8 (Homo sapiens, UniProt O60259).
T4 sequence (O60259 whole entry): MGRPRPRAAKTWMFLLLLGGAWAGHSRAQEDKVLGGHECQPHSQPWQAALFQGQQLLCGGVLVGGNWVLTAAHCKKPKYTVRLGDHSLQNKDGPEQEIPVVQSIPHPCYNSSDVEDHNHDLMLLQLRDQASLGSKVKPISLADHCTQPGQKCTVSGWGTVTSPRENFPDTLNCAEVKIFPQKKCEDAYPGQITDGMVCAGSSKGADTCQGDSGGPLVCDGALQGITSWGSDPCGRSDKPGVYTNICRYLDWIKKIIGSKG
Nature of the series: Inhibition of recombinant human C-terminal 10-His-tagged KLK8 (Gln29 to Gly260 residues) expressed in mouse NS0 cells using BOC-VPR-AMC as substrate incubated for 40 mins by FLINT assay.

The next series deals with Coagulation factor X (Homo sapiens, UniProt P00742). Nature of the series: Inhibition of recombinant human C-terminal 10-His-tagged factor Xa (L24 to K488 residues) expressed in baculovirus infected Sf21 insect cells using Mca-RPKPVE-Nval-WRK(Dnp)-NH2 as substrate incubated for 40 mins by FLINT assay.
Another series concerns the target Prothrombin (Homo sapiens, UniProt P00734). Nature of the series: Inhibition of human recombinant C-terminal 10-His-tagged thrombin (M1 to E622 residues) expressed in mouse NS0 cells using BOC-VPR-AMC as substrate incubated for 40 mins by FLINT assay.
The next series has as its target T5, Kallikrein-14 (Homo sapiens, UniProt Q9P0G3).
T5 sequence (Q9P0G3 whole entry): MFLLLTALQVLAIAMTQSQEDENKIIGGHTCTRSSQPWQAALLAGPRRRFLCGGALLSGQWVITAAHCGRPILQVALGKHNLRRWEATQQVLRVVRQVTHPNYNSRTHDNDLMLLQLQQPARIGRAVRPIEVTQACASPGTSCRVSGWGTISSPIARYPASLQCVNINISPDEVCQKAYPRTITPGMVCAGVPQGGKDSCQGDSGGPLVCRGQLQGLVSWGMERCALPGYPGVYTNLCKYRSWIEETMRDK
Nature of the series: Inhibition of recombinant human C-terminal 10-His-tagged KLK14 (Q19 to M248 residues) expressed in mouse NS0 cells using BOC-VPR-AMC as substrate incubated for 40 mins by FLINT assay.

For another series, the target named is Kallikrein-1 (Homo sapiens, UniProt P06870). Nature of the series: Inhibition of human recombinant N-terminal His-tagged and enterokinase cleavage site-fused KLK1 (19 to 262 residues) expressed in baculovirus infected Sf9 insect cells using R110 labelled GSK3162232A as substrate measured at 30 secs interval for 5 mins by FLINT assay.
The species named for series [7] is Homo sapiens. Nature of the series: Selectivity ratio of IC50 for human recombinant N-terminal His-tagged and enterokinase cleavage site-fused KLK1 (19 to 262 residues) expressed in baculovirus infected Sf9 insect cells to IC50 for human recombinant 6His-Q-FLAG-tagged KLK5 expressed in baculovirus infected Sf9 insect cells.
The species named for series [8] is Homo sapiens. Nature of the series: Selectivity ratio of IC50 for human C-terminal 6-His-tagged KLKB1 (G20 to A638 residues) expressed in mouse NS0 cells to IC50 for human recombinant 6His-Q-FLAG-tagged KLK5 expressed in baculovirus infected Sf9 insect cells.
Series [9] is described as follows: Dissociation constant, borocycle pKa of the compound. The format is physicochemical.
The target in series [10] is T2, Kallikrein-5. As to the kind of experiment: Inhibition of human recombinant 6His-Q-FLAG-tagged KLK5 expressed in baculovirus infected Sf9 insect cells using rhodamine-labelled tripeptide as substrate measured at 30 secs interval for 5 mins by FLINT assay.

One may read the IC50 as the concentration that inhibits the measured activity by half. As for `N=C(N)c1ccc([C@@H]2Cc3ccc(C(F)(F)F)cc3B(O)O2)cc1OCc1cccnc1`, the 50% inhibitory concentration (IC50) in [1] is more than 100000 nM; at Kallikrein-7, more than 100000 nM; in series [2], 2000 nM; on Kallikrein-5 [3] it was less than 0.794 nM; at Plasma kallikrein, 398 nM; at Kallikrein-5 [6], 5.01 nM. The IC50 on Neutrophil elastase is more than 100000 nM; on Kallikrein-8, 31.6 nM; at Coagulation factor X, 3980 nM; on Prothrombin, 20000 nM; on Kallikrein-14, 398 nM; on Kallikrein-1, 2000 nM. Also, the Kdiss in series [4] was 0.00214 s⁻¹. Besides, in series [5], the T1/2 came out at 5 min.
One may read the pKa as the negative logarithm of the acid dissociation constant. Higher therefore signals a group that holds its proton tightly. As to `N=C(N)c1ccc(CC2OB(O)c3ccccc32)cc1OCc1cccnc1` (racemic), the IC50 is 79400 nM in [1]; more than 100000 nM at Kallikrein-7; 7940 nM in series [2]; 6.31 nM on Kallikrein-5 [3]; 79.4 nM on Plasma kallikrein; 20 nM on Kallikrein-5 [6]. In addition, the IC50 is 12600 nM against Neutrophil elastase; 200 nM on Kallikrein-8; more than 100000 nM on Coagulation factor X; 10000 nM on Prothrombin; 2000 nM at Kallikrein-14; 316000 nM at Kallikrein-1. Besides, the Ratio IC50 is more than 100 in the series listed under Homo sapiens [7] and 10 in the series listed under Homo sapiens [8]. In series [9], this compound displayed a pKa of 4.8.
With `N=C(N)c1ccccc1` [BENZAMIDINE HYDROCHLORIDE], the IC50 at Kallikrein-5 [10] is 501000 nM.
